The target of assay [1] is T1, Human immunodeficiency virus type 1 protease (Human immunodeficiency virus 1, UniProt Q72874). The experiment in a line: Inhibitory activity of the Compound was tested against HIV protease enzyme.(value reported by Rich etal).
The target in assay [2] is T1, Human immunodeficiency virus type 1 protease. The experiment in a line: (§1) Inhibitory activity of the Compound was tested against HIV protease enzyme. In outline: (§2)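 HIV-1 protease (BRU strain), microbially expressed; activity followed as hydrolysis of the octapeptide substrate VSQN-β-naphthylalanine-PIV, using a modified literature method.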
Assay [3] has the same target. Described as §1. In outline:
as §2
The source holds these as a separate data set.

The target is the same in assay [4]. The experiment in a line: Inhibitory activity of the Compound was tested against HIV protease enzyme. In outline:
(§3)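 HIV-1 protease from the BRU strain was expressed in a microbial host. Activity was followed as hydrolysis of the octapeptide substrate VSQN-β-naphthylalanine-PIV, using a modified version of Heimbach's method.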

Assay [5] shares this target. The assay is described as follows: Binding affinity against HIV Protease enzyme.(by Dixon analysis). In outline: as §3
Assay [6] has the same target. The experiment in a line: Inhibitory activity of the Compound was tested against HIV protease enzyme.(value reported by Roche group).
The target is the same in assay [7]. The assay is described as follows: Binding affinity against HIV protease enzyme.(by Dixon analysis). In outline: as §3

The IC50 is the concentration needed to halve the response being measured. Read a high IC50 as weaker potency. As for `CC(C)(C)OC(=O)[C@@H]1CCCN1C[C@H](O)[C@H](Cc1ccccc1)NC(=O)[C@H](CC(N)=O)NC(=O)OCc1ccccc1`, the IC50 in assay [1] was found to be 0.45 µM; in assay [2], 0.18 µM; in assay [3], 0.13 µM.

With `CC(C)(C)NC(=O)[C@@H]1C[C@@H]2CCCC[C@@H]2CN1C(=O)[C@@H](O)[C@H](Cc1ccccc1)NC(=O)[C@H](CC(N)=O)NC(=O)OCc1ccccc1`, the IC50 in assay [4] was 0.084 µM.

As to `CC(C)(C)NC(=O)[C@@H]1C[C@@H]2CCCC[C@@H]2CN1C(=O)[C@@H](O)[C@H](Cc1ccccc1)NC(=O)[C@H](CC(N)=O)NC(=O)c1ccc2ccccc2n1`, in assay [4], the half-maximal inhibitory concentration (IC50) turned out to be 0.027 µM.

`CC(C)(C)NC(=O)[C@@H]1CCCCN1C(=O)[C@@H](O)[C@H](Cc1ccccc1)NC(=O)[C@H](CC(N)=O)NC(=O)OCc1ccccc1` displayed an IC50 in assay [4] of 0.026 µM.

In turn, `CC(C)(C)NC(=O)[C@@H]1CCCN1C(=O)C(=O)[C@H](Cc1ccccc1)NC(=O)[C@H](CC(N)=O)NC(=O)OCc1ccccc1` came in with an IC50 in assay [4] of 0.02 µM.

As usually defined, the Ki is a dissociation constant, usually derived from enzyme kinetics or from competition with a known ligand. Read a high Ki as a looser hold on the target. In assay [4], `CC(C)(C)NC(=O)[C@@H]1CCCN1C(=O)[C@@H](O)[C@H](Cc1ccccc1)NC(=O)[C@H](CC(N)=O)NC(=O)COc1cccc2ccccc12` yielded a half-maximal inhibitory concentration (IC50) of 0.00058 µM. Further, in assay [5], the Ki was 0.0004 µM.

Consider `CC[C@H](C)[C@H](NC(=O)[C@@H]1CCCN1C(=O)[C@@H](O)[C@H](Cc1ccccc1)NC(=O)[C@@H](CC(N)=O)NC(=O)OCc1ccccc1)C(=O)N[C@H](C(=O)OC)C(C)C`, for which 0.0031 µM corresponded to half-maximal inhibition in assay [4] (IC50).

With `CC(C)[C@H](NC(=O)OCc1ccccc1)C(=O)N[C@@H](Cc1ccccc1)[C@H](O)C(=O)N1CCC[C@H]1C(=O)NC(C)(C)C`, the half-maximal inhibitory concentration (IC50) in assay [4] was found to be 0.0043 µM.

As for `CC(C)(C)NC(=O)[C@@H]1CCCN1C(=O)[C@@H](O)[C@H](Cc1ccccc1)NC(=O)[C@H](CC(N)=O)NC(=O)OCc1ccccc1`, the IC50 in assay [4] came to 0.0074 µM. The inhibitory constant (Ki) in assay [5] is 0.004 µM.

Compound `CC(C)(C)NC(=O)[C@@H]1CCCN1C(=O)[C@@H](O)[C@H](Cc1ccccc1)NC(=O)[C@H](CC(N)=O)NC(=O)COc1ccc2ccccc2c1` came in with a half-maximal inhibitory concentration (IC50) in assay [4] of 0.0013 µM.

For the compound `CC(C)(C)NC(=O)[C@@H]1CCCN1C[C@@H](O)[C@H](Cc1ccccc1)NC(=O)[C@H](CC(N)=O)NC(=O)OCc1ccccc1`, 0.21 µM corresponded to half-maximal inhibition in assay [6] (IC50).

As for `CC(C)(C)NC(=O)[C@@H]1CC2CCCCC2CN1C[C@@H](O)[C@H](Cc1ccccc1)NC(=O)[C@H](CC(N)=O)NC(=O)OCc1ccccc1` (stereo not given in full), the IC50 in assay [6] was below 0.0027 µM.

In assay [6], `CC(C)(C)OC(=O)[C@@H]1CCCN1C[C@@H](O)[C@H](Cc1ccccc1)NC(=O)OCc1ccccc1` yielded an IC50 of 6.5 µM.

In assay [4], `CC[C@H](C)[C@H](NC(=O)[C@@H]1CCCN1C(=O)[C@H](O)[C@H](Cc1ccccc1)NC(=O)[C@H](CC(N)=O)NC(=O)OCc1ccccc1)C(=O)N[C@H](C(=O)OC)C(C)C` showed an IC50 of 0.025 µM.

As to `CC(C)(C)NC(=O)[C@@H]1CCCN1C(=O)C(=O)[C@H](Cc1ccccc1)NC(=O)OCc1ccccc1`, the 50% inhibitory concentration (IC50) in assay [4] came out at 0.6 µM.

As for `CC(C)[C@H](NC(=O)COc1cccc2ccccc12)C(=O)N[C@@H](Cc1ccccc1)[C@H](O)C(=O)N1CCC[C@H]1C(=O)NC(C)(C)C`, 0.0019 µM corresponded to half-maximal inhibition in assay [4] (IC50).

Consider `CC(C)(C)NC(=O)[C@@H]1CCCN1C(=O)[C@H](O)[C@H](Cc1ccccc1)NC(=O)[C@H](CC(N)=O)NC(=O)OCc1ccccc1`, for which, in assay [4], half-maximal inhibition (IC50) required 3.1 µM.

Consider `CC(C)(C)NC(=O)[C@@H]1CCCN1C(=O)[C@@H](O)[C@H](Cc1ccccc1)NC(=O)OCc1ccccc1`, for which inhibition in assay [4] was half-maximal at 0.46 µM (IC50).

Compound `CC(C)(C)NC(=O)[C@@H]1CCCN1C(=O)[C@@H](O)[C@H](Cc1ccccc1)NC(=O)[C@H](CC(N)=O)NC(=O)c1ccc2ccccc2n1` registered a Ki in assay [7] of 0.0009 µM. Besides, 0.0011 µM corresponded to half-maximal inhibition in assay [4] (IC50).

`CC(C)(C)NC(=O)[C@@H]1CCCCN1C[C@@H](O)[C@H](Cc1ccccc1)NC(=O)[C@H](CC(N)=O)NC(=O)OCc1ccccc1` gave an IC50 in assay [6] of 0.018 µM.

For the origin of these results see ChEMBL document CHEMBL1125429, “Intriguing structure-activity relations underlie the potent inhibition of HIV protease by norstatine-based peptides” (J Med Chem, 1992).
